Reference: ChEMBL document CHEMBL5712087, “Targeting bromodomain-containing protein 4 (BRD4) inhibits MYC expression in colorectal cancer cells” (Neoplasia, 2019)
Active and inactive are the calls of the source. No cut-off for these calls is given here.

Tests used:
Format in all cases: cell-based
[1] = target: T1, von Hippel-Lindau disease tumor suppressor/Bromodomain-containing protein 4 (Homo sapiens) (UniProt O60885+P40337); assay: PROTAC activity at BRD4/VHL E3 ligase in human COLO 320 cells assessed as decrease in MYC protein expression at 5 to 10 uM for 24 hrs by Western blot analysis; conditions: dose 5-10 µM
Method in brief: (§1)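 Eight CRC lines exposed 24 h to PROTAC at 5 or 10 µM (stocks 2 mM in DMSO, diluted in PBS or medium). Lysis in RIPA with protease/phosphatase inhibitors and 2.5 mmol/l DTT; 15 µg protein on 10% SDS-PAGE, semi-dry transfer to nitrocellulose. Anti-BRD4 or anti-MYC at 1:1,000 overnight at 4 °C; GAPDH or β-actin loading control; chemiluminescence.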

[2] = target: T1, von Hippel-Lindau disease tumor suppressor/Bromodomain-containing protein 4 (Homo sapiens); assay: PROTAC activity at BRD4/VHL E3 ligase in human Caco-2 cells assessed as decrease in MYC protein expression at 5 to 10 uM for 24 hrs by Western blot analysis; conditions: dose 5-10 µM; method in brief: as §1
[3] = target: T1, von Hippel-Lindau disease tumor suppressor/Bromodomain-containing protein 4 (Homo sapiens); assay: PROTAC activity at BRD4/VHL E3 ligase in human SW480 cells assessed as decrease in BRD4 protein degradation at 5 to 10 uM for 24 hrs by Western blot analysis; conditions: dose 5-10 µM
Method in brief: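 Eight CRC lines, including LS174t (RPMI 1640) and SW480 (DMEM/HamsF12), all with 10% FCS, were treated with PROTAC at 5 and 10 µM. BRD4 and MYC proteins were detected by immunoblot (RIPA lysate, 15 µg, 10% gel, primary 1:1,000 overnight at 4 °C), with GAPDH/β-actin as loading control.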

[4] = target: T1, von Hippel-Lindau disease tumor suppressor/Bromodomain-containing protein 4 (Homo sapiens); assay: PROTAC activity at BRD4/VHL E3 ligase in human LS174T cells assessed as BRD4 protein degradation at 250 nM for 2 hrs by Western blot analysis
Method in brief: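 LS174t cells were exposed to PROTAC for 2 h. For washout, the PROTAC was removed by changing the culture medium and cells were harvested 22 h later. BRD4 was assessed by western blot (15 µg lysate, 10% SDS-PAGE, chemiluminescence), normalised against GAPDH/β-actin.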

[5] = target: T1, von Hippel-Lindau disease tumor suppressor/Bromodomain-containing protein 4 (Homo sapiens); assay: PROTAC activity at BRD4/VHL E3 ligase in human HT-29 cells assessed as decrease in MYC protein expression at 5 to 10 uM for 24 hrs by Western blot analysis; conditions: dose 5-10 µM; method in brief: as §1
[6] = target: T1, von Hippel-Lindau disease tumor suppressor/Bromodomain-containing protein 4 (Homo sapiens); assay: PROTAC activity at BRD4/VHL E3 ligase in human HCT116 p53+/+ cells assessed as decrease in MYC protein expression at 5 to 10 uM for 24 hrs by Western blot analysis; conditions: HCT-116, dose 5-10 µM; method in brief: as §1
[7] = target: T1, von Hippel-Lindau disease tumor suppressor/Bromodomain-containing protein 4 (Homo sapiens); assay: PROTAC activity at BRD4/VHL E3 ligase in human LS174T dbet1 resistant cells assessed as MYC mRNA level at 500 to 1000 nM for 24 hrs by RT-qPCR analysis; conditions: dose 500-1000 nM
Method in brief: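 Resistant LS174t cells were derived by four months' exposure to rising dBET1 concentrations, with outgrowing cells expanded. Resistant and parental cells were then treated and analysed for BRD4 and MYC protein by western blot (GAPDH/β-actin control) and for MYC mRNA by qPCR normalised to PPIA/ACTB (ΔΔCq).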

[8] = target: T2, Protein cereblon/Bromodomain-containing protein 4 (Homo sapiens) (UniProt O60885+Q96SW2); assay: PROTAC activity at BRD4/Cereblon in human LS174T-dbet1 resistant cells assessed as MYC mRNA level at 500 to 1000 nM for 24 hrs by RT-qPCR analysis; conditions: dose 500-1000 nM
Method in brief: (§2)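 Total RNA from 10^6 cells after 24 h treatment, Trizol-extracted and integrity-checked. 0.7 µg reverse transcribed, then SYBR-type qPCR: 95 °C 5 min, 40 cycles of 95 °C 15 s/60 °C 60 s. Melting curves checked. MYC or BRD4 normalised to PPIA and ACTB by ΔΔCq. At least three experiments; means ± SD.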

[9] = target: T2, Protein cereblon/Bromodomain-containing protein 4 (Homo sapiens); assay: PROTAC activity at BRD4/Cereblon in human fibroblast cells assessed as effect on MYC protein expression at 500 to 1000 nM for 24 hrs by Western blot analysis; conditions: dose 500-1000 nM
Method in brief: (§3)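 Cells treated 24 h across 1 nM–10 µM range (fibroblasts at 500/1000 nM). Immunoblot: RIPA lysate with 2.5 mmol/l DTT, 15 µg per lane on 10% SDS-PAGE, nitrocellulose, 5% milk block 1 h. BRD4 or MYC primary 1:1,000 overnight at 4 °C, HRP secondary 1:10,000 for 60 min; GAPDH/β-actin loading control; ECL detection.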

[10] = target: T2, Protein cereblon/Bromodomain-containing protein 4 (Homo sapiens); assay: PROTAC activity at BRD4/Cereblon in human HCT116 p53+/+ cells assessed as decrease in MYC protein expression at 5 to 10 uM for 24 hrs by Western blot analysis; conditions: HCT-116, dose 5-10 µM; method in brief: as §1
[11] = target: T2, Protein cereblon/Bromodomain-containing protein 4 (Homo sapiens); assay: PROTAC activity at BRD4/Cereblon in human COLO 320 cells assessed as decrease in BRD4 protein degradation at 5 to 10 uM for 24 hrs by Western blot analysis; conditions: dose 5-10 µM; method in brief: as §1
[12] = target: T2, Protein cereblon/Bromodomain-containing protein 4 (Homo sapiens); assay: PROTAC activity at BRD4/Cereblon in human DLD-1 cells assessed as decrease in BRD4 protein degradation at 5 to 10 uM for 24 hrs by Western blot analysis; conditions: dose 5-10 µM; method in brief: as §1
[13] = target: T2, Protein cereblon/Bromodomain-containing protein 4 (Homo sapiens); assay: PROTAC activity at BRD4/Cereblon in human HT-29 cells assessed as decrease in BRD4 protein degradation at 5 to 10 uM for 24 hrs by Western blot analysis; conditions: dose 5-10 µM; method in brief: as §1
[14] = target: T2, Protein cereblon/Bromodomain-containing protein 4 (Homo sapiens); assay: PROTAC activity at BRD4/Cereblon in human COLO 320 cells assessed as decrease in MYC protein expression at 5 to 10 uM for 24 hrs by Western blot analysis; conditions: dose 5-10 µM; method in brief: as §1
[15] = target: T2, Protein cereblon/Bromodomain-containing protein 4 (Homo sapiens); assay: PROTAC activity at BRD4/Cereblon in human HCT116 p53+/+ cells assessed as decrease in BRD4 protein degradation at 5 to 10 uM for 24 hrs by Western blot analysis; conditions: HCT-116, dose 5-10 µM; method in brief: as §1
[16] = target: T2, Protein cereblon/Bromodomain-containing protein 4 (Homo sapiens); assay: PROTAC activity at BRD4/Cereblon in human LS174T cells assessed as decrease in MYC mRNA level at 100 to 1000 nM for 24 hrs by RT-qPCR analysis; conditions: dose 100-1000 nM; method in brief: as §2
[17] = target: T2, Protein cereblon/Bromodomain-containing protein 4 (Homo sapiens); assay: PROTAC activity at BRD4/Cereblon in human LS174T cells assessed as decrease in MYC protein expression at […] for 24 hrs by Western blot analysis; method in brief: as §3
[18] = target: T2, Protein cereblon/Bromodomain-containing protein 4 (Homo sapiens); assay: PROTAC activity at BRD4/Cereblon in human DLD-1 cells assessed as decrease in MYC protein expression at 5 to 10 uM for 24 hrs by Western blot analysis; conditions: dose 5-10 µM; method in brief: as §1
[19] = target: T2, Protein cereblon/Bromodomain-containing protein 4 (Homo sapiens); assay: PROTAC activity at BRD4/Cereblon in human LS174T cells assessed as BRD4 protein degradation at 100 to 500 nM pretreated with proteasome inhibitor MG132 for 4 hrs by Western blot analysis; conditions: dose 100-500 nM
Method in brief: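 LS174t cells pre-incubated 4 h with proteasome inhibitor MG132 (10 mM DMSO stock) before PROTAC exposure. BRD4 read by immunoblot: 15 µg lysate, 10% SDS-PAGE, anti-BRD4 1:1,000 overnight at 4 °C, GAPDH/β-actin loading control.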

[20] = target: T2, Protein cereblon/Bromodomain-containing protein 4 (Homo sapiens); assay: PROTAC activity at BRD4/Cereblon in human Caco-2 cells assessed as decrease in BRD4 protein degradation at 5 to 10 uM for 24 hrs by Western blot analysis; conditions: dose 5-10 µM; method in brief: as §1

T2 sequence (Q96SW2 whole entry, looked up, other chains not shown): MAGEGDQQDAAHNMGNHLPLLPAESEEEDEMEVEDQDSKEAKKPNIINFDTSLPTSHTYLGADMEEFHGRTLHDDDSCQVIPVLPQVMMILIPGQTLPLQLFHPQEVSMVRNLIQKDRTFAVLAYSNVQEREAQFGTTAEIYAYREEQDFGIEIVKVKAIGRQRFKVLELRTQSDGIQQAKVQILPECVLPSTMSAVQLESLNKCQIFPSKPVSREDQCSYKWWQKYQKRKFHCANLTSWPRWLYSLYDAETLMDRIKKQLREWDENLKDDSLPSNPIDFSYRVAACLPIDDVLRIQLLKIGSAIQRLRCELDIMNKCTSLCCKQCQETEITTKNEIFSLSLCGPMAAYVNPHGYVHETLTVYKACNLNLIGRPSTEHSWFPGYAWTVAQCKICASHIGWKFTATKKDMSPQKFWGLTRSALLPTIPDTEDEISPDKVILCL
T1 sequence (P40337 whole entry, looked up, other chains not shown): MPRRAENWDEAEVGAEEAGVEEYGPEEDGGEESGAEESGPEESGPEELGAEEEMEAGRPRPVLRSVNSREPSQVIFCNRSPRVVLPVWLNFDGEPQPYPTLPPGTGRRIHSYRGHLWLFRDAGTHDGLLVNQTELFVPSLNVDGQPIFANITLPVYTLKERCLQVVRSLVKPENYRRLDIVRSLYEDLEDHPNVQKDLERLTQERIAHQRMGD

Row | Compound | Activity [1] | Activity [2] | Activity [3] | Activity [4] | Activity [5] | Activity [6] | Activity [7] | Activity [8] | Activity [9] | Activity [10] | Activity [11] | Activity [12] | Activity [13] | Activity [14] | Activity [15] | Activity [16] | Activity [17] | Activity [18] | Activity [19] | Activity [20]
1 | Cc1ncsc1-c1ccc(CNC(=O)[C@@H]2C[C@@H](O)CN2C(=O)[C@@H](NC(=O)COCCOCCOCCNC(=O)C[C@@H]2N=C(c3ccc(Cl)cc3)c3c(sc(C)c3C)-n3c(C)nnc32)C(C)(C)C)cc1 | Active | Active | Active | Active | Active | Active | Active |  |  |  |  |  |  |  |  |  |  |  |  | 
2 | Cc1sc2c(c1C)C(c1ccc(Cl)cc1)=N[C@@H](CC(=O)NCCCCNC(=O)COc1cccc3c1C(=O)N(C1CCC(=O)NC1=O)C3=O)c1nnc(C)n1-2 (stereo not given in full) |  |  |  |  |  |  |  | inactive | inactive | Active | Active | Active | Active | Active | Active | Active | Active | Active | inactive | Active
